# Experimental data pooled from the literature.
# Protocols differ between the studies behind these lines.
SMILES,medium,concentration,time,pH,Papp
O=c1cc(-c2ccc(O)cc2)oc2cc(O)cc(O)c12,PAMPA-BBB,1 µM,18 h,,13.9 ×10⁻⁶ cm/s
CC[C@@H](C)[C@@H]1NC(=O)[C@@H](Cc2ccc(Cl)cc2)NC(=O)CN(C)C(=O)[C@H]([C@H](C)CC)NC(=O)[C@@H](Cc2ccc(Cl)cc2)NC(=O)CN(C)C1=O,PAMPA,,,,33 ×10⁻⁶ cm/s
O=C(Nc1ccc2c(c1)B(O)OC2)c1cccc(OCc2ccccc2)c1,PAMPA,200 µM,5 h,pH 7.4,0.14 ×10⁻⁶ cm/s
COc1ccc(C[C@@H]2NC(=O)[C@@H](CC(C)C)NC(=O)[C@H](C)NC(=O)[C@H](CC(C)C)NC(=O)[C@@H](CC(C)C)NC(=O)[C@H]3CCCN3C2=O)cc1,PAMPA,10 µM,7 h,,19 ×10⁻⁶ cm/s
CN1CCN([C@@H](c2ccccc2)c2ccc(Cl)cc2)CC1,PAMPA,,,,1830 ×10⁻⁶ cm/s
Cc1nonc1Cn1nnc2c(N3CC[C@H](O)C3)nc(C(C)(C)C)nc21,PAMPA,,,,2.2 ×10⁻⁶ cm/s
CC[C@@H](C)[C@@H]1NC(=O)[C@@H](CC(C)C)NC(=O)CN(C)C(=O)[C@H]([C@H](C)CC)NC(=O)[C@@H](CC(C)C)NC(=O)CN(C)C1=O,PAMPA,,,,38 ×10⁻⁶ cm/s
COc1ccc(C[C@@H]2NC(=O)[C@@H](CC(C)C)NC(=O)CNC(=O)[C@H](CC(C)C)NC(=O)[C@@H](CC(C)C)NC(=O)[C@H]3CCCN3C2=O)cc1,PAMPA,10 µM,7 h,,9.1 ×10⁻⁶ cm/s
O=C(Nc1ccc2c(c1)B(O)OC2)c1ccc(OCc2ccc(Cl)cc2)cc1,PAMPA,200 µM,5 h,pH 7.4,4.4 ×10⁻⁶ cm/s
O=c1cc(-c2ccccc2)oc2c(O)c(O)ccc12,PAMPA-BBB,1 µM,18 h,,6.32 ×10⁻⁶ cm/s
O=C1[O][Pt]2([NH][C@@H]3CCCC[C@H]3[NH]2)[O]C1=O (relative stereo),PAMPA,,,pH 6.8,0.448 ×10⁻⁶ cm/s
Cn1c(=O)c2c(ncn2C)n(C)c1=O,PAMPA,200 µM,5 h,pH 7.4,11.7 ×10⁻⁶ cm/s
COCCOCCOCCOc1c(OC)cc2cc(C(=O)N3C[C@@H](CCl)c4c3cc(O)c3[nH]c(C(=O)OC)cc43)[nH]c2c1OC,PAMPA,1 µM,5 h,pH 7.4,4.2 ×10⁻⁶ cm/s
O=C(Nc1cccc(B(O)O)c1)c1cccc(OCc2ccccc2)c1,PAMPA,200 µM,5 h,pH 7.4,0.1 ×10⁻⁶ cm/s
CNC(=O)[C@@H](NC(=O)c1cc(OCC2(C)COC2)c(C2CC2)cn1)C(C)(C)C,PAMPA,,,,5.17 ×10⁻⁶ cm/s
